Measured values as given in ChEMBL document CHEMBL1124570, “2-[[(4-Amino-2-pyridyl)methyl]sulfinyl]benzimidazole H+/K+-ATPase inhibitors. The relationship between pyridine basicity, stability, and activity” (J Med Chem, 1989).
In brackets after ≈: the same amount, converted by molar mass.

How the values were obtained:
[1] = Half-life at pH 7.4; type: ADME; settings: buffer
Summary of the method: (§1)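 Stability at ambient temperature (20 °C) in acetonitrile/phosphate buffer (1:3) adjusted to the stated pH. Initial compound concentration is 1 × 10⁻³ to 3 × 10⁻⁴ M. Loss is followed by reverse-phase C18 HPLC with UV detection at 280 nm. t1/2 comes from linear regression of ln(concentration) vs time (h).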

Canis familiaris [2] = assay: Inhibition of histamine-stimulated gastric acid secretion in conscious Heidenhain pouch dog after intravenous administration; type: functional; settings: Canis lupus familiaris, Stomach
Summary of the method: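 Conscious dog with a Heidenhain pouch made 1-3 years earlier. Acid secretion is stimulated by i.v. histamine at 0.5 μmol/(kg·h). Juice is collected by gravity every 15 min and titrated to pH 7.4 with 0.1 N NaOH. Inhibitor is given i.v. at submaximal plateau. % inhibition compares the peak-inhibition sample with the pre-dose sample. ED50 uses three doses × three dogs, with 95% confidence limits (n = 9).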

Rattus norvegicus [3] = assay: Inhibition of histamine-stimulated gastric acid secretion in lumen perfused anesthetized rat after intravenous administration; type: functional; settings: Stomach
Summary of the method: (§2)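 Anaesthetized rat with stomach lumen perfusion. Effluent H⁺ activity is monitored continuously with a microflow glass electrode. Secretion is driven by i.v. histamine infusion at 0.25 μmol/(kg·min). Inhibitor is given i.v. or i.d. once a submaximal plateau is reached. % inhibition compares peak inhibition with the pre-dose plateau. ED50 uses three dose levels, three animals per dose.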

[4] = Dissociation constant at 37 degree Centigrade; type: physicochemical
Rattus norvegicus [5] = assay: Inhibition of histamine-stimulated gastric acid secretion in lumen perfused anesthetized rat after intraduodenal administration; type: functional; settings: Stomach; summary of the method: as §2
[6] = Half-life at pH 1.0; type: ADME; settings: buffer; summary of the method: as §1
Canis familiaris [7] = assay: Percent inhibition of histamine-stimulated gastric acid secretion in Heidenhain pouch dog after intraduodenal administration of compound (1 umol/kg); type: functional, Canis lupus familiaris, Stomach
Summary of the method: (§3)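 Heidenhain pouch dog with i.v. histamine at 0.5 μmol/(kg·h). Juice is collected every 15 min and acid output is found by titration to pH 7.4. Compound is given intraduodenally via a chronic duodenal cannula at submaximal plateau. Value is peak inhibition or mean plateau inhibition over 1 to 2½ h, mean of n = 4 dogs ± SEM.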

Rattus norvegicus [8] = assay: Inhibition of histamine-stimulated gastric acid secretion in lumen perfused anesthetized rat after intravenous administration; Poor solubility; type: functional, organism-based; settings: Stomach; summary of the method: as §2
[9] = Partition coefficient at 37 degrees Celsius at pH 7.4; type: physicochemical; settings: octanol/water
[10] = Dissociation constant at 37 degrees Centigrade; type: physicochemical
Rattus norvegicus [11] = assay: Inhibition of histamine-stimulated gastric acid secretion in lumen perfused anesthetized rat after intravenous administration of 1 umol/kg.; type: functional; settings: Stomach; summary of the method: as §2
[12] = Partition coefficient at 37 degree Celsius at pH 7.4; type: physicochemical; settings: octanol/water
Canis familiaris [13] = assay: Percent inhibition of histamine-stimulated gastric acid secretion in Heidenhain pouch dog after intraduodenal administration of compound (2 umol/kg); type: functional, Canis lupus familiaris, Stomach; summary of the method: as §3
[14] = Solubility in water at pH 10
Rattus norvegicus [15] = assay: Inhibition of histamine-stimulated gastric acid secretion in lumen perfused anesthetized rat after intravenous administration of 1 umol/kg; type: functional; settings: Stomach; summary of the method: as §2

Row | half-life [1] [h] | pKa [4] | SMILES | ED50 (Canis familiaris [2]) [µmol/kg] | ED50 (Rattus norvegicus [5]) [µmol/kg] | also measured
1 | 96 | – | COc1ccc2[nH]c([S+]([O-])Cc3cc(N(C)C)c(Cl)cn3)nc2c1 (stereo not given) | 0.77 | – | ED50 (Rattus norvegicus [3]): 1.32 µmol/kg
2 | 144 | 5.89 | COc1ccc2[nH]c([S+]([O-])Cc3nccc(N4CCOCC4)c3F)nc2c1 (stereo not given) | – | 3.2 | –
3 | 432 | 5.92 | COc1ccc2[nH]c([S+]([O-])Cc3ncc(C)c(N(C)C)c3Cl)nc2c1 (stereo not given) | – | 1.48 | half-life [6]: 1 min; Inhibition (Canis familiaris [7]): 67%; ED50 (Rattus norvegicus [3]): 0.34 µmol/kg
4 | 60 | – | COc1ccc2[nH]c([S+]([O-])Cc3ncc(C)c(N4CCCC4)c3Cl)nc2c1 (stereo not given) | 0.57 | – | –
5 | 36 | 7.58 | COc1ccc2[nH]c([S+]([O-])Cc3nccc(N4CCCC4)c3Cl)nc2c1 (stereo not given) | – | – | ED50 (Rattus norvegicus [8]): Poor solubility
6 | 456 | – | COc1ccc2[nH]c([S+]([O-])Cc3ncc(C)c(OC)c3C)nc2c1 (stereo not given) [OMEPRAZOLE] | 0.2 | – | half-life [6]: 2 min; logD [9]: 2.18; pKa [10]: 6.29; Inhibition (Canis familiaris [7]): 53%
7 | 864 | 5.4 | COc1ccc2[nH]c([S+]([O-])Cc3cc(N4CCCCC4)c(Br)cn3)nc2c1 (stereo not given) | 2.94 | 1.05 | –
8 | > 3000 | 5.32 | COc1ccc2[nH]c([S+]([O-])Cc3ncc(C)c(N4CCOCC4)c3Cl)nc2c1 (stereo not given) | – | – | –
9 | 26 | 6.96 | COc1ccc2[nH]c([S+]([O-])Cc3cc(N(C)C)c(F)cn3)nc2c1 (stereo not given) | – | – | inhibition in vivo at 1 µmol/kg (Rattus norvegicus [11]): 37%
10 | 49 | 6.92 | COc1ccc2[nH]c([S+]([O-])Cc3cc(N4CCCC4)c(Br)cn3)nc2c1 (stereo not given) | – | – | –
11 | 101 | 5.8 | COc1ccc2[nH]c([S+]([O-])Cc3cc(N(C)C)c(Br)cn3)nc2c1 (stereo not given) | – | 1.75 | ED50 (Rattus norvegicus [3]): 0.26 µmol/kg
12 | 17 | – | COc1ccc2[nH]c([S+]([O-])Cc3nccc(N(C)C)c3Cl)nc2c1 (stereo not given) | 0.26 | 0.38 | ED50 (Rattus norvegicus [3]): 0.44 µmol/kg
13 | 175 | 5.95 | COc1ccc2[nH]c([S+]([O-])Cc3nccc(N4CCCCC4)c3Cl)nc2c1 (stereo not given) | 1.16 | 7.72 | –
14 | 1300 | 5.28 | COc1ccc2[nH]c([S+]([O-])Cc3nccc(N4CCOCC4)c3Cl)nc2c1 (stereo not given) | 1.01 | 1.14 | half-life [6]: 1 min; logD [12]: 1.81; Inhibition (Canis familiaris [13]): 48%; solubility [14]: 15 mg/mL (≈ 36.9 mM)
15 | 418 | 5.72 | COc1ccc2[nH]c([S+]([O-])Cc3cc(N4CCOCC4)c(F)cn3)nc2c1 (stereo not given) | 5.07 | 0.65 | –
16 | 300 | – | COc1ccc2[nH]c([S+]([O-])Cc3nccc(N4CCCCC4)c3Br)nc2c1 (stereo not given) | – | – | ED50 (Rattus norvegicus [3]): 0.85 µmol/kg
17 | 11 | 7.12 | COc1ccc2[nH]c([S+]([O-])Cc3nccc(N(C)C)c3F)nc2c1 (stereo not given) | – | – | –
18 | – | – | COc1ccc2[nH]c([S+]([O-])Cc3cc(N4CCOCC4)c(Br)cn3)nc2c1 (stereo not given) | – | – | inhibition in vivo at 1 µmol/kg (Rattus norvegicus [15]): 14%
19 | 444 | – | COc1ccc2[nH]c([S+]([O-])Cc3ncc(C)c(N4CCCCC4)c3Cl)nc2c1 (stereo not given) | – | 2.51 | –
